# Laboratory results from the EternaBench riboswitch data.
# Test system: MS2 coat protein
# Assay: apparent Kd, MS2 coat protein; higher = weaker binding; RNA-MaP array; FMN 200 µM where present
# In short: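 Apparent Kd: the median of filtered binding-curve fits from single clusters. Designs were transcribed on Illumina sequencing-chip clusters by stalled E. coli RNA polymerase and titrated with SNAP-549-labelled MS2 coat protein from 0.7 or 1.5 nM, doubling to 3 µM, in 100 mM Tris-HCl pH 7.5, 80 mM KCl, 4 mM MgCl2, BSA, DTT, yeast tRNA and Tween-20. Each series ran without and then with constant ligand, and green signal was normalised to red-channel RNA signal and control-cluster median Fmax.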
# [1] = designed as: OFF switch for flavin mononucleotide, no ligand
# [2] = ligand present: flavin mononucleotide, designed as: OFF switch for flavin mononucleotide
# [3] = designed as: ON switch for flavin mononucleotide, no ligand
# [4] = ligand present: flavin mononucleotide, designed as: ON switch for flavin mononucleotide
Sequence,apparent Kd [1] [nM],apparent Kd [2] [nM],apparent Kd [3] [nM],apparent Kd [4] [nM]
GGGCCCGGAGGAUAUACAAUGGGCUCGGGAAACUGGGUCUUACAUGAGGAUCACCCAUGUAGAAGGCCGGGCCC,18.9,23.4,,
UCUUGACAUGAGGAUCACCCAUGUCAGGAUAUAGUAGGACAAAUAAAUAAAAGUUCUACUAGAAGGGAUAUGGG,24.9,46.8,,
ACUGUUUGAUUCCUCUUAUACAUGAGGAUCACCCAUGUUAUCGAGGAUAUGCAUUAGAGUGUUUGGCAGAAGGCGAUGUAAUUG,6.9,23.4,,
CUUUAGUGAGGAUAUCAGUAGUAAUACAAUAGUAUUAUUACUGAGAAGGCACAUGAGGAUCACCCAUGUUCCUC,29.4,120,,
GCGAUUGCGUAGAAGGUACAAUAUAUUUCAUUGUAAGGAUAUACUUACAUGAGGAUCACCCAUGUUAAUGGAAUUUGCAAUCGC,,,74.1,28.9
AAGAUGUAAGGAUAUGCUGCUCGUCACAAAAGUGAUGAGUAGCAGAAGGUACAUGAGGAUCACCCAUGUAGAGA,31.4,55.7,,
ACAUGAGGAUCACCCAUGUAAACAUAGGAUAUUGGUGAUCAGGCAUGUUAUACAGGAUAUGUCUGCGAGAAGGAUGCACGUUGC,,,583,465
GCCAGAGCAGGAUAUCUAAUAUGUCACAUGAGGAUCACCCAUGUCCAGCGAAAGCUGGAGGGAGAAGGGCUCUGGC,65.6,24.4,,
GGAAAUCAUGUAGGAUAUGCAUGGCGAAGCUACGCAGAAGGACAUGAGGAUCACCCAUGUUAUAGCUACCAAGUUAGGUGGCAA,139,144,,
CAUAAGAUAGGAUAUACAGGCCCGUCUUCAUAUUGAUCCCGACAUGAGGAUCACCCAUGUAGAAGGAUCAUAUG,13.5,13.4,,
GAGUGACACCAGAAGGGCCAGGAAAGAACACUGGUAGGAUAUGGAGCGCCCUCGUAACGACCGACAUGAGGAUCACCCAUGUCC,,,117,28.1
UUCGUGCAGCUUUGCUGUACGCGUACAUGAGGAUCACCCAUGUAGGAUAUGGUACGCGUUGCGUGCUAGAAGGAUAUGGAGAGG,18.4,22.9,,
GGGACCAACACAGGAUAUGCUAUCCUUUGGGUAGCAGAAGGGUGAAACAUGAGGAUCACCCAUGUGGUUCCAGGGCGUGAGCCC,,,1580,99.6
AACGAGCAGUAGAAGGGAUGUCUACGGACAUGAGGAUCACCCAUGUUGUGACUCCGAAAGGAGCGUCAGGAUAUACUGCUCAAA,,,8.13,6.15
GGUUGGCGAGGAUAUACAUGAGGAUCACCCAUGUGGUCCUGUGGCUGAUCUUGCCUUUGUAGAAGGCGCGGGUC,49.4,45.3,,
ACGACGAAAGUCGAACGAUGUACGAGAAGGACAUGAGGAUCACCCAUGUUAUCUGUAAUAGACAUGUAGGAUAUCGUACAUCGA,8.26,26.6,,
UGUGGUGAAGUAGGAUAUCAACACACAUGAGGAUCACCCAUGUUAGAUGUGGAUGUUGUAUGUUAUGAGAAGGACUUCGGUGCG,23.6,89,,
GACAUACAUGAGGAUCACCCAUGUUCAAACGAACAAGGAUAUGUGUGGAAACCAUACUAUACAGAAGGUGUCUGUC,,,81.7,97.7
AAAAAACAUGAGGAUCACCCAUGUCCUCGGACGUGAGGAUAUGUACAGACUUCGGUCUGUACAGAAGGCAUGUCAA,,,408,604

Sequence,apparent Kd [1] [nM],apparent Kd [2] [nM],apparent Kd [3] [nM],apparent Kd [4] [nM]
ACAUGAGGAUCUCCCAUGUAAAAUUAGGAUAUAUGACUGCACAUGAGGAUCACCCAUGUUUUACCGUAGAAGGGAUAAAUAAUU,,,867,855
AGUCGGAGCAGAGGAUAUUACAUGAGGAUCACCCAUGUAUAAAGAUCAAGCUGGAAACAGCAAUGUAAGAAGGCUGCUCCGACA,57.4,321,,
AGAAAUUAGUGAGGAUAUGCUUAAAUUGUAGUUGCAGAAGGCACGGACCACAAGACAUGAGGAUCACCCAUGUGGUAUUUAGAU,28.9,33,,
AUCAGCUCGUCAGGAUAUACGUCACUGCGUCAGCAGUGUGGUAAGAUCACAUGAGGAUCACCCAUGUAGAAGGGAGGAGCUGAU,15,438,,
CCUUUGAAGAUCCUGGUUUUCGACAUGAGGAUCACCCAUGUGCAGGAUAUCGUGCCAGUGCUGUGCGAGAAGGGCAGUCUCUGC,17.1,18.9,,
CUGAUGUUAGGAUAUCAGGUCGCGCGCGAAGGCGCGCAGCAUGAGAAGGAACAUGAGGAUCACCCAUGUGACGA,22.4,60.5,,
GGCGGCGCGGGCCACCGCAGGACCAGAAGGACAUGAGGAUCACCCAUGUGGCAGAACAGGGCGGUGUAGGAUAUGGCAGGCUCG,28.8,64.3,,
AAAAAGCGAGGAUAUGCGGGCGGGUGCGGCCAGCCGAUGUGACAUGAGGAUCACCCAUGUAGAAGGCGCAAAAA,12.3,15.1,,
ACUUAUAGAGGAUAUACAGUUUAUUACAUGAGGAUCACCCAUGUUCUUCAAUGUAUAUAAGUAGAAGGCUAAGGAA,35,175,,
CCGGAAAAGGAGGAUAUAGGAGUCGAUAGACACCUAGAAGGUCUGACAUGAGGAUCACCCAUGUGUCCUACCGG,21.2,30.2,,
GUCGUUUCUGAGGAUAUUAUUUUUUUCGAUUGAUAAGAAGGCAGUACAUGAGGAUCACCCAUGUGGGUUGUCUG,30,97.3,,
UUGGUUGUCGUAGGAUAUGUAGGAUAUUCCUACAUGAGGAUCACCCAUGUUAGCAUGGAAGAAGGACAGAAGGACGAUGACCAU,,,1010,16.9
AUGAGGGAAGUAGGAUAUGAUCAAGACAUGAGGAUCACCCAUGUAAUGAGGGUGUGUGUCUUUGUUCAGAAGGACUUGUGUCAA,46.4,52.6,,
AACAAUGGUUAACAUGAGGAUCACCCAUGUUGGAAGCCUUCACAGGAUAUGUAGCGGGCAUACGCACAGAAGGGUGAUCGCGGU,,,37.5,32.6
GGUUGGCGAGGAUAUACAUGAGGAUCACCCAUGUGGUCCUGCGGUGGUUUCGCCCUUUGUAGAAGGCGCGGGUC,40.9,40.5,,
AUGGACGAAGGAUAUGCAUGGAGACCGGGCAGUUCAGCGCUACAUGAGGAUCACCCAUGUAGAAGGUCGCUCCC,16,24.6,,
AGUGCGUAUGUGAGGAUAUGCUGGUCCUUGGAUCAGCAGAAGGCACAUGAGGAUCACCCAUGUGGUGUCGUACA,342,24.9,,
CUCGAGUGAGGAUAUUGAAUCGGCGGCUGACCGCACGAGCUCGAGAAGGCACAUGAGGAUCACCCAUGUGGGUC,15.2,27.3,,
ACUUUACGAGGAUAUACUGUCGGGCCUCGGGCGUCCCUGCGACAUGAGGAUCACCCAUGUAGAAGGCGUUUACU,20.6,35.2,,

Sequence,apparent Kd [1] [nM],apparent Kd [2] [nM],apparent Kd [3] [nM],apparent Kd [4] [nM]
CAGACACAUGAGGAUCACCCAUGUGAGGAUAUGCGUACGUUGUCCGUAGGCGACGUGCGCAGAAGGCGCAUUGG,110,252,,
AAAAUACAUGAGGAUCACCCAUGUCAGGAUAUGCUAAAAAAAAAAUUAAAAAAAAAAUGUAGAAGGGACUAAAA,99,106,,
AUCAUCUUGUCAGGAUAUGCGUGUCGACGAAAGUAGACAAUCUUGAUAACAUGAGGAUCACCCAUGUAGAAGGGACGAGAUGAU,21.6,24.5,,
UAUGUGACACAGAAGGCCAGUCACAUGAGGAUCACCCAUGUAGUAAAGUGGAGGAUAUGUGUGCCUAGCAACUUACUAGCAAGA,,,107,9.61
GCUUGUGAAGGAUAUACUGGAGGAGUGCGAUAGAAGCACGAACAUGAGGAUCACCCAUGUAGAAGGUCAGGCGU,24.4,29.1,,
ACGCCCUAGUAGAAGGGACAUCGGCUGGUAAGCAUCAUCUCCUUCUCACAUGAGGAUCACCCAUGUCAGGAUAUACUAGGAUGC,12.2,35.1,,
UUUUUACUUGCAGGAUAUGGAGACAUGAGGAUCACCCAUGUAUGAUAAGCUAAAUUAUGCUGUGGCCAGAAGGGUAUUGUUCUU,,,72,52.9
CAAGUCAUAGCUUCUUAGCCAGCCAGAAGGGUCUACAUGAGGAUCACCCAUGUGGUCUCGAAGGGACAGGAUAUGGAGGGCGUA,11.1,37.7,,
UUUGAUUGCACAGGAUAUUGUCAUUUGAGUUGUCAAGAAGGGUGUACAUGAGGAUCACCCAUGUAAUGGUUGCCUCGCUGACUU,95.7,272,,
UCUUAUUGCAAGGAUAUGCAAAUUAUUAUUAAUGCAGAAGGUGCUACAUGAGGAUCACCCAUGUUUCCGGGUUU,45,161,,
AAGUAGAUCCGAGGAUAUACAAUCCGGAAACGGUACAUGAGGAUCACCCAUGUAGAAGGCGGAUCUACAGGUACUAAAGUACCG,6.33,9.45,,
UUUUAACAUGAGGAUCACCCAUGUGAGGAUAUCGAAUUUUUUAUUAAUAUUAAUAAAACGAGAAGGCACAUUUU,63.1,70.2,,
AACUCACAUGAGGAUCACCCAUGUGAGGAUAUGAUACUAUGUACUUCGGUACAUAGUAUCAGAAGGCAUGUGGA,14.4,18.9,,
UAAAUGUCAGGAUAUUGUUAAUUUAGUUGUUUGUAUUAGUUCGAGAAGGGACAUGAGGAUCACCCAUGUUAAUU,30.2,36,,
GCCAUCGCAUGAGGAUAUGCUCCCGUUUCGGGAGCAGAAGGCAUGUCACAAGACAUGAGGAUCACCCAUGUAGUUAUGAUGGCA,,,221,8.6
AUCAGCUCGUCAGGAUAUACGUCACUGCGUCAGCAGUGUGGUAAGAACACAUGAGGAUCACCCAUGUAGAAGGGACGAGCUGAU,6.31,7.81,,
GUAGGGUCAGGAUAUACUGGCUGAGGGAUGUAUUGUAGUUGGUAGAAGGGACAUGAGGAUCACCCAUGUAAGAA,36,26.1,,
UCGGCGCGAGGAUAUGCGGCUUGUGCUUCGGGCCCUCGCGUACAUGAGGAUCACCCAUGUAGAAGGCGCGCCGC,120,91.7,,
